In paper PMC4492651 (Drug Design, Development and Therapy, 2015):
Read-outs that look alike come from different tables or passages of the source.

Legend:
HT22 cells = test: H2O2-induced cytotoxicity in HT22 cells; type: cell-based, murine; conditions: Mus musculus, HT-22, read-out: H2O2-treated HT22 viability percentage
In short: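 Murine HT22 cells in DMEM with 10% newborn calf serum, 37°C, 5% CO2. Seeded at 20,000 cells/well and grown 24 h. Pretreated in quadruplicate with test compound (10–100 µM) for 2 h, exposed to 500 µM H2O2 for 1 h, then given fresh medium for 12 h. Viability by MTT. Four separate experiments, mean ± SD.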

[1] = system: transient middle cerebral artery occlusion; set-up: species or system Sprague Dawley rats; conditions: rat, in vivo, ip
[2] = system: carrageenan-induced thrombosis; test: Model of carrageenan-induced thrombosis; type: in vivo, KM mice; conditions: n=10; for Black tail length (cm) 24 hours / Black tail occurrence (%) 24 hours: 24 hours after carrageenan; for Black tail length (cm) 24 hours / Black tail length (cm) 48 hours: mean ± SD; for Black tail length (cm) 48 hours / Black tail occurrence (%) 48 hours: 48 hours after carrageenan
[3] = system: GSH-Px, SOD, NO and MDA in brain tissue; test: Antioxidant stress activity in vivo after I/R; set-up: species or system Sprague Dawley rats; conditions: I/R rats; for content of SOD in comparison with the model group: 3d 10, 20 and 50 mg/kg, NBP 20 mg/kg, Eda 3.0 mg/kg
In short: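 Male Sprague Dawley rats underwent filament MCAO, 2 h occlusion then reperfusion. Test compound (10, 20, 50 mg/kg; model vehicle oil) given ip 15 min after MCAO onset. At 24 h reperfusion, under chloral hydrate, brains were rinsed in cold saline; ischemic core and penumbra were separated and stored at −70°C. After protein assay, T-SOD and GSH-Px activities, MDA and NO were measured by kits. n=10, mean ± SD, ANOVA/Newman–Keuls.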

[4] = 3 mg/kg by gavage daily for 2 days
[5] = 50 mg/kg by gavage daily for 2 days

Row | Structure (SMILES) | viability at 100 µM (HT22 cells) | infarct size reduced by ([1]; 3 mg/kg) | Black tail length (cm) 24 hours [2, 4] | Black tail occurrence (%) 24 hours [2, 4] | Black tail length (cm) 48 hours [2, 4] | Black tail occurrence (%) 48 hours [2, 4] | levels of GSH-Px activity vs model animals ([3]; ischemic core, 3d 50 mg/kg, Eda 3 mg/kg) | content of SOD in comparison with the model group [3] | Black tail length (cm) 24 hours [2, 5] | Black tail occurrence (%) 24 hours [2, 5] | Black tail length (cm) 48 hours [2, 5] | Black tail occurrence (%) 48 hours [2, 5] | infarct size reduced by ([1]; 20 mg/kg) | NO activity ([3]; 20 mg/kg, 24 hours postreperfusion, model 1.51)
1 | CC1=NN(c2ccccc2)C(=O)C1 [Eda, edaravone] | 69.9% | 69.65% | 4.6±1.7 cm | 70% | 4.5±1.8 cm | 80% | significantly higher | increased | – | – | – | – | – | –
2 | CC(=O)Oc1ccccc1C(=O)O [ASP, aspirin] | – | – | – | – | – | – | – | – | 1.5±0.5 cm | 30% | 2.4±0.6 cm | 40% | – | –
3 | CCCCC1OC(=O)c2ccccc21 (centres unmarked) [NBP, 3-n-butylphthalide] | 71.5% | – | – | – | – | – | – | increased | 3.1±0.3 cm | 30% | 3.5±0.5 cm | 50% | 26.19% | 0.92 U/mg
